The species entered for test [1] is Oryctolagus cuniculus. In words: Compound was evaluated for antiviral activity against Herpes Simplex Virus (HSV-1 strain 377) in rabbit kidney cells. The format is functional.
Test [2] is filed under the species Oryctolagus cuniculus. In words: Compound was tested for the inhibition of the replication of herpes simplex virus in vero cells of HSV-2 strain MS in rabbit kidney cells. The format is functional.
The species named for test [3] is Oryctolagus cuniculus. Description: Compound was evaluated for antiviral activity against HSV-2 strain MS in rabbit kidney cells. The format is functional.
The species named for test [4] is Oryctolagus cuniculus. Description: Compound was tested for the inhibition of the replication of herpes simplex virus (HSV-I strain 377) in rabbit kidney cells. The format is functional.
The subject of test [5] is Vero. Description: Compound was evaluated for antiviral activity against Herpes Simplex Virus (HSV-2 strain MS) in vero cells in exp. no. 3. The format is functional, Chlorocebus sabaeus. Put shortly: (§1)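 Inhibition of virus-induced cytopathogenic effect was measured in Vero cells infected with TK⁺ HSV-1 strain 377 or TK⁺ HSV-2 strain MS, using a modified Ehrlich method. Activity is given as a virus rating, which weights both the degree of CPE inhibition and the cytotoxicity of the compound. Potency is given as the minimum inhibitory concentration (MIC₅₀).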

The test system of test [6] is Vero. In words: Compound was evaluated for antiviral activity against Herpes Simplex Virus (HSV-1 strain 377) in vero cells in exp. no. 3. Type of test: functional, Chlorocebus sabaeus. The gist of the method: as §1
The subject of test [7] is Vero. In words: Compound was tested for the inhibition of the replication of herpes simplex virus (HSV-I strain 377) in vero cells in exp. no. 3. Type of test: functional. To be noted: Chlorocebus sabaeus. The gist of the method:
as §1

In test [8] the test system is Vero. Description: Compound was evaluated for antiviral activity against Herpes Simplex virus (HSV-2 strain MS) in exp. no. 2. The format is functional, Chlorocebus sabaeus.
The subject of test [9] is Vero. Description: Compound was tested for the inhibition of the replication of herpes simplex virus (HSV-I strain 377) in vero cells of in exp. no. 1. Type of test: functional. To be noted: Chlorocebus sabaeus. The gist of the method: as §1
Test [10] has as its system Vero. Description: Compound was tested for the inhibition of the replication of herpes simplex virus (HSV-2 strain MS) in vero cells in exp. no.2. Type of test: functional. To be noted: Chlorocebus sabaeus. Put shortly: as §1
Test [11] deals with Vero. In words: Compound was evaluated for antiviral activity against Herpes Simplex virus (HSV-2 strain MS) in exp. no. 1. The format is functional, Chlorocebus sabaeus.
The subject of test [12] is Vero. In words: Compound was evaluated for antiviral activity against Herpes Simplex Virus (HSV-1 strain 377) in vero cells in exp. no. 1. The format is functional, Chlorocebus sabaeus. Put shortly:
as §1

Test [13] relates to Vero. Description: Compound was tested for the inhibition of the replication of herpes simplex virus (HSV-I strain 377) in vero cells in exp. no. 1. To be noted: Chlorocebus sabaeus. Type of test: functional. The gist of the method: as §1
The subject of test [14] is Vero. In words: Compound was tested for the inhibition of the replication of herpes simplex virus (HSV-I strain 377) in vero cells of in exp. no. 2. Conditions: Chlorocebus sabaeus. The format is functional. The gist of the method:
as §1

Test [15] deals with Vero. In words: Compound was evaluated for antiviral activity against Herpes Simplex virus (HSV-1 strain 377) in exp. no. 2. Type of test: functional, Chlorocebus sabaeus.
The test system of test [16] is Vero. Description: Compound was tested for the inhibition of the replication of herpes simplex virus (HSV-2 strain MS) in vero cells in exp. no.1. Type of test: functional. To be noted: Chlorocebus sabaeus. The gist of the method:
as §1

In test [17] the test system is Vero. In words: Compound was evaluated for antiviral activity against Herpes Simplex Virus (HSV-1 strain 377) in vero cells in exp. no.1. Type of test: functional, Chlorocebus sabaeus. The gist of the method: as §1
Test [18] concerns Vero. Description: Compound was tested for the inhibition of the replication of herpes simplex virus (HSV-I strain 377) in vero cells in exp. no.1. The format is functional. Conditions: Chlorocebus sabaeus. Put shortly: as §1
Test [19] concerns Vero. Description: Compound was evaluated for antiviral activity against Herpes Simplex Virus (HSV-2 strain MS) in vero cells in exp. no.2. Type of test: functional, Chlorocebus sabaeus. Put shortly:
as §1

The test system of test [20] is Vero. Description: Compound was tested for the inhibition of the replication of herpes simplex virus (HSV-I strain 377) in vero cells in exp. No. 2. Type of test: functional. Conditions: Chlorocebus sabaeus. The gist of the method:
as §1

Test [21] deals with Vero. Description: Compound was evaluated for antiviral activity against Herpes Simplex Virus (HSV-1 strain 377) in vero cells in exp. No. 2. The format is functional, Chlorocebus sabaeus. Put shortly:
as §1

The subject of test [22] is Vero. In words: (§2) Compound was tested for the inhibition of the replication of herpes simplex virus (HSV-2 strain MS) in vero cells in exp. No. 2. The format is functional. Conditions: Chlorocebus sabaeus. The gist of the method: as §1
In test [23] the test system is Vero. Description: Compound was evaluated for antiviral activity against Herpes Simplex Virus (HSV-2 strain MS) in vero cells in exp. No. 2. The format is functional, Chlorocebus sabaeus. Put shortly:
as §1

Test [24] relates to Vero. Described as §2. Type of test: functional. To be noted: Chlorocebus sabaeus. The gist of the method:
as §1
The source holds these as a separate data set.

The test system of test [25] is Vero. Description: Compound was tested for the inhibition of the replication of herpes simplex virus (HSV-2 strain MS) in vero cells in exp. No. 3. Type of test: functional. Conditions: Chlorocebus sabaeus. Put shortly:
as §1

Test [26] relates to Vero. In words: Compound was tested for the inhibition of the replication of herpes simplex virus (HSV-I strain 377) in vero cells in exp. No. 3. Type of test: functional. Conditions: Chlorocebus sabaeus. Put shortly:
as §1

Test [27] concerns Vero. In words: Compound was tested for the inhibition of the replication of herpes simplex virus (HSV-I strain 377) in vero cells in exp. No. 1. Type of test: functional. To be noted: Chlorocebus sabaeus. The gist of the method: as §1
Test [28] deals with Vero. Description: Compound was evaluated for antiviral activity against Herpes Simplex Virus (HSV-2 strain MS) in vero cells in exp. No. 3. The format is functional, Chlorocebus sabaeus. The gist of the method: as §1
Test [29] relates to Vero. Description: Compound was evaluated for antiviral activity against Herpes Simplex Virus (HSV-2 strain MS) in vero cells in exp. No. 1. Type of test: functional, Chlorocebus sabaeus. Put shortly: as §1
In test [30] the test system is Vero. Description: Compound was evaluated for antiviral activity against Herpes Simplex Virus (HSV-1 strain 377) in vero cells in exp. No. 1. Type of test: functional, Chlorocebus sabaeus. Put shortly:
as §1

Test [31] concerns Vero. Description: Compound was tested for the inhibition of the replication of herpes simplex virus (HSV-I strain 377) in vero cells of in exp. No. 1. Conditions: Chlorocebus sabaeus. Type of test: functional. Put shortly: as §1
Test [32] concerns Vero. In words: Compound was tested for the inhibition of the replication of herpes simplex virus (HSV-2 strain MS) in vero cells in exp. No. 1. Type of test: functional. To be noted: Chlorocebus sabaeus. Put shortly:
as §1

For test [33], the system named is Vero. In words: Compound was evaluated for antiviral activity against Herpes Simplex Virus (HSV-1 strain 377) in vero cells in exp. No. 3. Type of test: functional, Chlorocebus sabaeus. Put shortly: as §1

In brackets after ≈: the same amount, converted by molar mass. Several values for one entry are separate records, joined by “and”; a condition that tells them apart may be missing. Equal entries are not always repeated.

As for `Cc1cn([C@@H]2C[C@H](CO)[C@@H](O)C2)c(=O)[nH]c1=O`, the VR is listed as 5.4 in test [1] and 3.2 in test [3]. The MIC50 was 7 µg/mL (≈ 29.1 µM) in [2] and 0.8 µg/mL (≈ 3.33 µM) in test [4].

Consider `C[Si](C)(C)CCc1cn([C@H]2C[C@H](O)[C@@H](CO)O2)c(=O)[nH]c1=O`, for which the results for the VR in [5] and in [6] were 0.1 and 0.5, respectively. Moreover, the MIC50 in [7] is 320 µg/mL and 980 µM.

With `CC(=O)OC[C@H]1O[C@@H](n2cc(C#C[Si](C)(C)C)c(=O)[nH]c2=O)C[C@@H]1OC(C)=O`, the VR in [5] and in test [6] was 0 in each case.

Take `CCc1cn(C2CC(O)C(CO)C2)c(=O)[nH]c1=O` (stereo not given): the VR in [8] is recorded as 1.1; in test [11], 1.1; in [12], 2.4; in [15], 2.1. The MIC50 in test [9] is 45 µg/mL (≈ 177 µM); in test [10], 180 µg/mL and 700 µM; in [13], 170 µM (≈ 43.2 µg/mL); in test [14] it was 70 µg/mL and 270 µM; in test [16], 230 µg/mL and 890 µM.

Consider `C#Cc1cn(C2CC(O)C(CO)C2)c(=O)[nH]c1=O` (stereo not given), for which the VR worked out at 0.9 in test [17] and 1.1 in [19]. The MIC50 in [18] was 250 µg/mL and 990 µM; in test [10], 210 µg/mL and 830 µM.

Turning to `CCc1cn([C@H]2C[C@H](O)[C@@H](CO)O2)c(=O)[nH]c1=O` [EDOXUDINE], the MIC50 in test [20] is 20 µg/mL and 80 µM; in [22], 37 µg/mL (≈ 144 µM); in [24], 140 µM (≈ 35.9 µg/mL). The values for the VR in test [21] and in [23] were 2.3 and 2.2, respectively.

With `Nc1ncnc2c1ncn2[C@@H]1O[C@H](CO)[C@@H](O)[C@@H]1O` [VIDARABINE], the MIC50 in [20] was 15 µg/mL and 60 µM; in test [25], 24 µg/mL and 90 µM; in test [26], 5 µg/mL and 20 µM; in test [27] it was 70 µM (≈ 18.7 µg/mL); in test [22], 45 µg/mL and 170 µM; in test [31], 18 µg/mL (≈ 67.4 µM). Further, the MIC50 in test [32] is 22 µg/mL and 80 µM. Further, the VR in [21] was 2; in test [28] it was 1.2; in test [29], 1.7; in [23] it was 1.3; in [30] it was 2.1; in [33] it was 2.4.

The record behind these values is ChEMBL document CHEMBL1123493, “Synthesis and antiviral activity of the carbocyclic analogues of 5-ethyl-2'-deoxyuridine and of 5-ethynyl-2'-deoxyuridine” (1986).
